Source: ChEMBL document CHEMBL3097999, “Synthesis and biological evaluation of novel substituted 1,3,4-thiadiazole and 2,6-di aryl substituted imidazo [2,1-b] [1,3,4] thiadiazole derivatives” (2014)

Key:
Format in all cases: functional
Conditions in all cases: read-out: DIZ
Candida albicans [1] = assay: Antimicrobial activity against Candida albicans at 0.5 mg/ml by well plate method
Outline: (§1)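 Fungal well-plate diffusion against Candida albicans, Aspergillus flavus and Chrysosporium keratinophilum. Compounds in DMSO at 1 and 0.5 mg/mL, with fluconazole as the reference drug. Activity scored as the zone of inhibition.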

Candida albicans [2] = assay: Antimicrobial activity against Candida albicans at 1 mg/ml by well plate method; outline: as §1
[3] = system: Chrysosporium keratinophilum; assay: Antimicrobial activity against Chrysosporium keratinophilum at 0.5 mg/ml by well plate method; outline: as §1
Aspergillus flavus [4] = assay: Antimicrobial activity against Aspergillus flavus at 0.5 mg/ml by well plate method; outline: as §1
[5] = system: Chrysosporium keratinophilum; assay: Antimicrobial activity against Chrysosporium keratinophilum at 1 mg/ml by well plate method; outline: as §1
Aspergillus flavus [6] = assay: Antimicrobial activity against Aspergillus flavus at 1 mg/ml by well plate method; outline: as §1
Pseudomonas aeruginosa [7] = assay: Antimicrobial activity against Pseudomonas aeruginosa at 0.5 mg/ml by well plate method
Outline: (§2)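 Agar well-plate diffusion against E. coli, B. subtilis and P. aeruginosa. Test compounds dissolved in DMSO at 1 and 0.5 mg/mL and placed in wells. Streptomycin was the reference drug. Read-out is the zone of inhibition.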

Pseudomonas aeruginosa [8] = assay: Antimicrobial activity against Pseudomonas aeruginosa at 1 mg/ml by well plate method; outline: as §2
Bacillus subtilis [9] = assay: Antimicrobial activity against Bacillus subtilis at 0.5 mg/ml by well plate method; outline: as §2
Bacillus subtilis [10] = assay: Antimicrobial activity against Bacillus subtilis at 1 mg/ml by well plate method; outline: as §2
Escherichia coli [11] = assay: Antimicrobial activity against Escherichia coli at 0.5 mg/ml by well plate method; outline: as §2
Escherichia coli [12] = assay: Antimicrobial activity against Escherichia coli at 1 mg/ml by well plate method; outline: as §2

SMILES	zone of inhibition at 500 µg/mL (Candida albicans [1]) [mm]	zone of inhibition at 1000 µg/mL (Candida albicans [2]) [mm]	zone of inhibition at 500 µg/mL [3] [mm]	zone of inhibition at 500 µg/mL (Aspergillus flavus [4]) [mm]	zone of inhibition at 1000 µg/mL [5] [mm]	zone of inhibition at 1000 µg/mL (Aspergillus flavus [6]) [mm]	zone of inhibition at 500 µg/mL (Pseudomonas aeruginosa [7]) [mm]	zone of inhibition at 1000 µg/mL (Pseudomonas aeruginosa [8]) [mm]	zone of inhibition at 500 µg/mL (Bacillus subtilis [9]) [mm]	zone of inhibition at 1000 µg/mL (Bacillus subtilis [10]) [mm]	zone of inhibition at 500 µg/mL (Escherichia coli [11]) [mm]	zone of inhibition at 1000 µg/mL (Escherichia coli [12]) [mm]
COc1ccc(-c2cn3nc(-c4ccc(NCC5CCCO5)c([N+](=O)[O-])c4)sc3n2)cc1 (stereo unspecified)	5	7	6	6	8	9	9	13	8	10	10	13
CC(C)(C)C(=O)Nc1nnc(-c2ccc(NC3CCCC3)c([N+](=O)[O-])c2)s1	2	5	2	2	4	4	2	3	3	4	4	6
CC(C)(C)C(=O)Nc1nnc(-c2ccc(Nc3ccc(F)cc3)c([N+](=O)[O-])c2)s1	2	4	4	2	5	3	4	6	3	5	5	7
CC(C)(C)C(=O)Nc1nnc(-c2ccc(N3CCCC3)c([N+](=O)[O-])c2)s1	5	6	3	4	5	6	4	6	1	3	3	5
CC(C)(C)C(=O)Nc1nnc(-c2ccc(NCc3ccc(F)cc3F)c([N+](=O)[O-])c2)s1	3	5	5	4	7	6	2	4	2	4	3	5
CC(C)(C)C(=O)Nc1nnc(-c2ccc(N3CCC(c4ccc(C(F)(F)F)cc4)CC3)c([N+](=O)[O-])c2)s1	4	7	5	5	7	8	6	7	5	7	5	8
COc1ccc(-c2cn3nc(-c4ccc(NCc5ccc(F)cc5F)c([N+](=O)[O-])c4)sc3n2)cc1	3	5	6	3	8	6	2	4	2	4	1	3
CC(C)(C)C(=O)Nc1nnc(-c2ccc(N3CCOCC3)c([N+](=O)[O-])c2)s1	3	5	2	2	4	5	10	13	9	11	10	12
CC(C)(C)C(=O)Nc1nnc(-c2ccc(NC3CCCCC3)c([N+](=O)[O-])c2)s1	7	9	4	5	6	7	7	9	6	8	8	10
CN1CCN(c2ccc(-c3nnc(NC(=O)C(C)(C)C)s3)cc2[N+](=O)[O-])CC1	2	4	2		4	3	2	3	3	4	3	5
COc1ccc(-c2cn3nc(-c4ccc(NC5CCCCC5)c([N+](=O)[O-])c4)sc3n2)cc1	7	9	5	6	7	8	7	9	7	10	9	11
CCCCNc1ccc(-c2nn3cc(-c4ccc(OC)cc4)nc3s2)cc1[N+](=O)[O-]	2	3	1		3	2	5	7	4	6	3	5
COc1ccc(-c2cn3nc(-c4ccc(N(C)C)c([N+](=O)[O-])c4)sc3n2)cc1	3	5	2	2	4	4	4	6	2	3	3	4
CN[C@@H]1[C@H](O[C@H]2[C@H](O[C@H]3[C@H](O)[C@@H](O)[C@H](N=C(N)N)[C@@H](O)[C@@H]3N=C(N)N)O[C@@H](C)[C@]2(O)C=O)O[C@@H](CO)[C@H](O)[C@H]1O [STREPTOMYCIN]							15	19	19	22	17	19
OC(Cn1cncn1)(Cn1cncn1)c1ccc(F)cc1F [FLUCONAZOLE]	20	22	15	10	17	13						
COc1ccc(-c2cn3nc(-c4ccc(N5CCN(C)CC5)c([N+](=O)[O-])c4)sc3n2)cc1							3	5	3	5	4	6
COc1ccc(-c2cn3nc(-c4ccc(N5CCCC5)c([N+](=O)[O-])c4)sc3n2)cc1	5	7	4	5	6	7	4	6	7	9	5	8
CCN(CC)c1ccc(-c2nn3cc(-c4ccc(OC)cc4)nc3s2)cc1[N+](=O)[O-]	5	6	3	3	5	5	1	3	3	5	4	6
